In brackets after ≈: the same amount, converted by molar mass. Activity calls are given as the source filed them. The calls are words filed in the database; no cut-off is given here.
Tests used:
Staphylococcus aureus [1] = experiment: Antimicrobial activity against methicillin-resistant Staphylococcus aureus N315 incubated for 24 hrs by NCCLS protocol based method; assay type: functional; settings: N315, 24 h
How it was run: (§1)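 Standard two-fold serial broth microdilution in 96-well plates per NCCLS; MIC (µg/mL) read as lowest concentration giving complete inhibition of microbial growth. Berberine, chloromycin and norfloxacin served as positive controls.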

Cyberlindnera jadinii = experiment: Antimicrobial activity against Candida utilis ATCC 9950 incubated for 24 hrs by NCCLS protocol based method; assay type: functional; settings: Williopsis jadinii, ATCC 9950, 24 h
Staphylococcus aureus [2] = experiment: Antimicrobial activity against Staphylococcus aureus ATCC 25923 incubated for 24 hrs by NCCLS protocol based method; assay type: functional; settings: ATCC 25923, 24 h
How it was run: (§2)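 Two-fold serial broth microdilution in 96-well plates per NCCLS standards. MIC (µg/mL) taken as the lowest concentration giving complete growth inhibition. Berberine, chloromycin and norfloxacin were positive controls for bacteria; fluconazole for fungi.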

Pseudomonas aeruginosa = experiment: Antimicrobial activity against Pseudomonas aeruginosa ATCC 27853 incubated for 24 hrs by NCCLS protocol based method; assay type: functional; settings: ATCC 27853, 24 h; how it was run: as §2
[3] = Antimicrobial activity against Candida mycoderma ATCC 9888 incubated for 24 hrs by NCCLS protocol based method; assay type: functional, Candida vini; settings: Kregervanrija fluxuum, ATCC 9888, 24 h
Micrococcus luteus = experiment: Antimicrobial activity against Micrococcus luteus ATCC 4698 incubated for 24 hrs by NCCLS protocol based method; assay type: functional; settings: ATCC 4698, 24 h; how it was run: as §2
Escherichia coli = experiment: Antimicrobial activity against Escherichia coli JM109 incubated for 24 hrs by NCCLS protocol based method; assay type: functional; settings: JM109, 24 h; how it was run: as §2
Candida albicans = experiment: Antimicrobial activity against Candida albicans ATCC 10231 incubated for 24 hrs by NCCLS protocol based method; settings: ATCC 10231, 24 h
Bacillus subtilis = experiment: Antimicrobial activity against Bacillus subtilis ATCC 6633 incubated for 24 hrs by NCCLS protocol based method; assay type: functional; settings: ATCC 6633, 24 h; how it was run: as §2
Saccharomyces cerevisiae = experiment: Antimicrobial activity against beer yeast ATCC 9763 incubated for 24 hrs by NCCLS protocol based method; assay type: functional; settings: ATCC 9763, 24 h
Proteus hauseri = experiment: Antimicrobial activity against Bacillus proteus ATCC13315 incubated for 24 hrs by NCCLS protocol based method; assay type: functional; settings: ATCC13315, 24 h; how it was run: as §2
Aspergillus flavus = experiment: Antimicrobial activity against Aspergillus flavus ATCC 204304 incubated for 24 hrs by NCCLS protocol based method; assay type: functional; settings: ATCC 204304, 24 h
[4] = Antimicrobial activity against Eberthella typhosa ATCC 14028 incubated for 24 hrs by NCCLS protocol based method; assay type: functional; settings: ATCC 14028, 24 h; how it was run: as §1
HepG2 [5] = experiment: (§3) Cytotoxicity against human HepG2 cells assessed as cell viability at 6.25 to 100 ug/ml by MTT assay; assay type: cell-based; settings: hepg2
How it was run: (§4)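 HepG2 cells exposed to compound up to 100 μg/mL. Viability read by colorimetric MTT assay with berberine as control. Mean of three parallels ± one standard deviation.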

Calf thymus DNA [6] = experiment: Binding affinity to calf thymus DNA by UV-Visible spectroscopy; assay type: nucleic-acid assay; settings: Bos taurus
How it was run: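 Calf thymus DNA held at a fixed concentration in Tris-HCl buffer pH 7.4, titrated with increasing compound. UV-vis absorption spectra recorded in 1.0 cm quartz cells, following the 260 nm DNA band. DNA concentration set from A260 using ε260 = 6600 L mol⁻¹ cm⁻¹ per phosphate. Purity confirmed by A260/A280 > 1.8.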

[7] = as §3; assay type: cell-based; settings: HepG2 cells, read-out: Activity; how it was run: as §4
Calf thymus DNA [8] = experiment: Binding affinity to calf thymus DNA by neutral red dye based UV-Visible spectroscopy; assay type: nucleic-acid assay; settings: Bos taurus
HepG2 [9] = experiment: Induction of ROS production in human HepG2 cells at 6.25 to 100 uM by DCFH-DA as probe based fluorescence microscopy; assay type: functional, cell-based
How it was run: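 Intracellular ROS detected with the fluorescent probe DCFH-DA and imaged by fluorescence microscopy. Compounds tested at 6.25, 12.5, 25, 50 and 100 μM, with berberine for comparison.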

SMILES	MIC (Staphylococcus aureus [1]) [µg/mL]	MIC80 (Cyberlindnera jadinii) [µg/mL]	MIC (Staphylococcus aureus [2]) [µg/mL]	MIC (Pseudomonas aeruginosa) [µg/mL]	MIC80 [3] [µg/mL]	MIC (Micrococcus luteus) [µg/mL]	MIC (Escherichia coli) [µg/mL]	MIC80 (Candida albicans) [µg/mL]	MIC (Bacillus subtilis) [µg/mL]	MIC80 (Saccharomyces cerevisiae) [µg/mL]	MIC (Proteus hauseri) [µg/mL]	MIC80 (Aspergillus flavus) [µg/mL]	MIC [4] [µg/mL]	Activity (HepG2 [5])	K (Calf thymus DNA [6]) [×10³ L/mol]	viability [7] [%]	Activity (Calf thymus DNA [8])	Activity (HepG2 [9])
CCc1nccn1Cc1cc(OC)c(O)c2c[n+]3c(cc12)-c1cc2c(cc1CC3)OCO2.[Cl-]	16	64	8	64	256	16	32	64	32	16	64	128	64	–	–	–	–	–
COc1cc(Cn2ccnc2C)c2cc3[n+](cc2c1O)CCc1cc2c(cc1-3)OCO2.[Cl-]	32	32	16	64	128	16	32	64	64	16	64	32	32	–	–	–	–	–
CCn1cc(C(=O)O)c(=O)c2cc(F)c(N3CCNCC3)cc21 [NORFLOXACIN]	8 (≈ 25.1 µM)	–	2 (≈ 6.26 µM)	2 (≈ 6.26 µM)	–	2 (≈ 6.26 µM)	16 (≈ 50.1 µM)	–	1 (≈ 3.13 µM)	–	4 (≈ 12.5 µM)	–	4 (≈ 12.5 µM)	–	–	–	–	–
CCCCCCCCCCCc1nccn1Cc1cc(OC)c(O)c2c[n+]3c(cc12)-c1cc2c(cc1CC3)OCO2.[Cl-]	64	256	128	256	128	128	256	128	128	128	128	256	256	–	–	–	–	–
CCc1nc(C)cn1Cc1cc(OC)c(O)c2c[n+]3c(cc12)-c1cc2c(cc1CC3)OCO2.[Cl-]	64	128	64	128	128	64	128	128	128	128	128	128	128	–	–	–	–	–
CCCCCCCCCCCCCCCCCc1nccn1Cc1cc(OC)c(O)c2c[n+]3c(cc12)-c1cc2c(cc1CC3)OCO2.[Cl-]	128	512	256	256	256	256	256	256	256	256	256	256	512	–	–	–	–	–
COc1cc(Cn2cc(C)nc2C)c2cc3[n+](cc2c1O)CCc1cc2c(cc1-3)OCO2.[Cl-]	64	128	64	128	128	64	128	128	128	256	128	128	128	–	–	–	–	–
COc1ccc2cc3[n+](cc2c1OC)CCc1cc2c(cc1-3)OCO2.[Cl-] [BERBERINE CHLORIDE]	128	256	512	256	128	512	512	512	512	128	256	512	512	Toxic	–	–	–	–
COc1cc(Cn2ccnc2)c2cc3[n+](cc2c1O)CCc1cc2c(cc1-3)OCO2.[Cl-]	32	32	32	64	128	16	32	64	8	32	64	64	1	–	5.22	> 87	Active	Active
OC(Cn1cncn1)(Cn1cncn1)c1ccc(F)cc1F [FLUCONAZOLE]	–	8 (≈ 26.1 µM)	–	–	32 (≈ 104 µM)	–	–	32 (≈ 104 µM)	–	16 (≈ 52.2 µM)	–	256 (≈ 836 µM)	–	–	–	–	–	–
CCCc1nccn1Cc1cc(OC)c(O)c2c[n+]3c(cc12)-c1cc2c(cc1CC3)OCO2.[Cl-]	32	128	16	128	128	32	64	64	64	32	64	128	64	–	–	–	–	–
CCCCc1nccn1Cc1cc(OC)c(O)c2c[n+]3c(cc12)-c1cc2c(cc1CC3)OCO2.[Cl-]	32	256	32	128	256	32	128	64	64	64	128	64	128	–	–	–	–	–
COc1cc(Cn2cnc(C)c2)c2cc3[n+](cc2c1O)CCc1cc2c(cc1-3)OCO2.[Cl-]	32	64	8	128	128	16	32	128	32	32	32	64	64	–	–	–	–	–

— ChEMBL document CHEMBL4428036, “Discovery of novel berberine imidazoles as safe antimicrobial agents by down regulating ROS generation” (Bioorg Med Chem Lett, 2016)
